These compounds were tested against Hemagglutinin (Influenza A virus (strain A/X-31 H3N2)) (UniProt P03438) (assay: Inhibition of influenza A, strain X-31, induced hemagglutinination of chicken erythrocytes). Conditions: Influenza A virus (A/X-31(H3N2)).
Assay type: functional
Outline: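 Binding affinities come from hemagglutination inhibition with adult chicken red blood cells. Each is reported as a relative affinity against methyl α-sialoside (Neu5Acα2Me), whose affinity is set at 1.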

Chain of Hemagglutinin (Influenza A virus (strain A/X-31 H3N2)) (P03438 whole entry): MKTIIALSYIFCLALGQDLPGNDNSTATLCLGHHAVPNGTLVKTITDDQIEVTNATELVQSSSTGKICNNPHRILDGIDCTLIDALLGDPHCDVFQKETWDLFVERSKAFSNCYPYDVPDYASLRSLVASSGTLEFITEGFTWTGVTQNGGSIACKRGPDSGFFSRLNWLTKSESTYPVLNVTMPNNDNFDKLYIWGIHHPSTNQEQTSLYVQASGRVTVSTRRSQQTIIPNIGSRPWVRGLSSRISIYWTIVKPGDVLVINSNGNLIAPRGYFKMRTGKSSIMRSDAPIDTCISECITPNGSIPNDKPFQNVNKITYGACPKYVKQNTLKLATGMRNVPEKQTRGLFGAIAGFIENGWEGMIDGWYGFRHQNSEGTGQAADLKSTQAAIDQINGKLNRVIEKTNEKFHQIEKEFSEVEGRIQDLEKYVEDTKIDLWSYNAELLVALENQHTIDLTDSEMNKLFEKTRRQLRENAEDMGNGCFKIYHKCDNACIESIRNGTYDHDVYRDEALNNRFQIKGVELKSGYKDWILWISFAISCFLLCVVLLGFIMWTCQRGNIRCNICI

**Q.** How did the Relative affinity turn out when `CC(=O)NC1C(O)CC(OCCCCC(=O)NCc2ccc3ncccc3c2)(C(=O)O)OC1[C@H](O)[C@H](O)CO` (some centres undefined) was run?
**A.** Its Relative affinity is 8.

**Q.** Which Relative affinity does the source give for `CC(=O)NC1C(O)CC(OCCCCCCCCC(=O)NCc2ccccc2)(C(=O)O)OC1[C@H](O)[C@H](O)CO` (some centres undefined) here?
**A.** Its Relative affinity is less than 8.

**Q.** How did the Relative affinity turn out when `CC(=O)NC1C(O)CC(OCCCCC(=O)NCCNC(=O)OCc2ccccc2)(C(=O)O)OC1[C@H](O)[C@H](O)CO` (some centres undefined) was run?
**A.** Its Relative affinity is 4.

**Q.** How did the Relative affinity turn out when `CC(=O)NC1C(O)CC(OCCCCC(=O)NCc2cc3ccccc3c3ccccc23)(C(=O)O)OC1[C@H](O)[C@H](O)CO` (some centres undefined) was run?
**A.** The Relative affinity was 32.

**Q.** How did the Relative affinity turn out when `CNC(=O)CCCCOC1(C(=O)O)CC(O)C(NC(C)=O)C([C@H](O)[C@H](O)CO)O1` (some centres undefined) was run?
**A.** The Relative affinity was 1.

**Q.** With `CC(=O)NC1C(O)CC(OCCCCC(=O)NNS(=O)(=O)c2cccc3c(N(C)C)cccc23)(C(=O)O)OC1[C@H](O)[C@H](O)CO` (some centres undefined) as the compound, how does the Relative affinity read?
**A.** The Relative affinity was 4.

**Q.** For `CC(=O)NC1C(O)CC(OCCC(=O)NCc2cccc3ccccc23)(C(=O)O)OC1[C@H](O)[C@H](O)CO` (some centres undefined), which Relative affinity is on record?
**A.** The Relative affinity was 8.

**Q.** With `CC(=O)NC1C(O)CC(OCCCCCCC(=O)NCc2cccc3ccccc23)(C(=O)O)OC1[C@H](O)[C@H](O)CO` (some centres undefined) as the compound, how does the Relative affinity read?
**A.** The Relative affinity was 64.

**Q.** For `CC(=O)NC1C(O)CC(OCCCCC(=O)NCc2ccccc2)(C(=O)O)OC1[C@H](O)[C@H](O)CO` (some centres undefined), which Relative affinity is on record?
**A.** Its Relative affinity is 8.

**Q.** With `CC(=O)NC1C(O)CC(OCCCCCCCCC(=O)NCc2cccc3ccccc23)(C(=O)O)OC1[C@H](O)[C@H](O)CO` (some centres undefined) as the compound, how does the Relative affinity read?
**A.** Its Relative affinity is 16.

**Q.** How did the Relative affinity turn out when `CC(=O)NC1C(O)CC(OCCCCC(=O)NCc2cccc3ccccc23)(C(=O)O)OC1[C@H](O)[C@H](O)CO` (some centres undefined) was run?
**A.** The Relative affinity was 32.

**Q.** `CC(=O)NC1C(O)CC(OCCCCC(=O)NCc2cccc(C(=O)O)c2)(C(=O)O)OC1[C@H](O)[C@H](O)CO` (some centres undefined) was tested. Which Relative affinity did it give?
**A.** Its Relative affinity is 16.

**Q.** With `CC(=O)NC1C(O)CC(OCCCCCCC(=O)NCc2ccccc2)(C(=O)O)OC1[C@H](O)[C@H](O)CO` (some centres undefined) as the compound, how does the Relative affinity read?
**A.** Its Relative affinity is 16.

**Q.** `CC(=O)NC1C(O)CC(OCCCCCCC(=O)NCc2cc3ccccc3c3ccccc23)(C(=O)O)OC1[C@H](O)[C@H](O)CO` (some centres undefined) was tested. Which Relative affinity did it give?
**A.** The Relative affinity was 64.

Reference: ChEMBL document CHEMBL1125780, “Monovalent sialosides that bind tightly to influenza A virus” (J Med Chem, 1991)
